The values that follow come from ChEMBL document CHEMBL1151770, “Cespihypotins Q-V, verticillene diterpenoids from Cespitularia hypotentaculata” (2008).

Some results are limits rather than exact numbers.

The subject of one test is WiDr. Description: Cytotoxicity against human WiDr cells by MTT assay. It counts as functional. Conditions: read-out: ED50 (the source's name). Summed up: (§1)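 Cells grown in serum-supplemented RPMI-1640 at 37 °C, 5% CO2. Seeded at 2880 cells/well for 4 h, then samples added at 1, 10, 20 and 40 µg/mL and incubated 3 days at 37 °C. MTT added for 5 h, formazan dissolved in DMSO, absorbance read at 550 nm. ED50 is the concentration giving 50% reduction of absorbance relative to untreated cells.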

In a further test the test system is Daoy. The test can be described thus: Cytotoxicity against human Daoy cells by MTT assay. It counts as functional. The note with it: read-out: ED50 (the source's name). Summed up: as §1
For orientation: Formazan colour is commonly taken as a measure of viable cells.

For `C=C1CC[C@@H]2CC[C@]34O[C@@]3(C2(C)C)[C@@](O)(C/C(C)=C/C(=O)C1)O[C@H]4OC`, the EC50 with WiDr was 54 µM; in the test on Daoy, 40 µM.
Consider `C=C1CC[C@@H]2CCC3=C(C2(C)C)[C@@](OC)(C/C(C)=C/[C@@H](O)C1)O[C@H]3OC` [CESPIHYPOTIN Q], for which the EC50 with WiDr and with Daoy was more than 55 µM each time.
Take `C=C1CC[C@@H]2CCC3=C([C@@H](C/C(C)=C/C(=O)C1)OC3=O)C2(C)C` [CESPIHYPOTIN R]: the values for the EC50 in the test with WiDr and in the test with Daoy were 50 µM and more than 55 µM, respectively.
The matching figures for `C=C1CC[C@@H]2CCC(=O)[C@@](O)([C@@H](O)C/C(C)=C/C(=O)C1)C2(C)C` [CESPIHYPOTIN T]: 7.5 µM and 9.3 µM.
Consider `C=C1CC[C@@H]2CCC3=C([C@@H](C[C@]4(C)O[C@H]4[C@@H](O)C1)OC3=O)C2(C)C` [CESPIHYPOTIN U], for which the EC50 with WiDr and with Daoy was more than 60 µM each time.
As to `C=C1CC[C@@H]2CCC3=C(C2(C)C)[C@](O)(C/C(C)=C/[C@@H](O)C1)OC3=O` [CESPIHYPOTIN V], the EC50 in the test with WiDr is more than 60 µM; in the test on Daoy, 60 µM.
The matching figures for `CO[C@@]12[C@H](COC(N)=O)C3=C(C(=O)C(C)=C(N)C3=O)N1C[C@@H]1N[C@@H]12` [MITOMYCIN]: 0.18 µM and 0.21 µM.
